# Measured values pooled from the literature.
# Compare with care: the assays were run in different laboratories.
# Read-out: cell growth or viability
Compound,cell line,method,time,IC50 [µM]
O=c1ncccn1[C@@H]1O[C@H](CO)[C@@H](O)[C@H]1O,MEC1,,48 h,195
O=C1c2c(O)ccc(O)c2C(=O)c2c(NCCNCCO)ccc(NCCNCCO)c21,GISTT1,resazurin,72 h,0.42
O=C1Nc2ccccc2C(=O)CCc2cc(O)ccc21,L6,,,84
COc1cc(N(C)CCN(C)C)c(NC(=O)/C=C/C(C)C)cc1Nc1nc(N2CCc3sccc3C2)c2sccc2n1,NCI-H460,MTT,,> 50
O=C1CCc2ncccc2C(=O)Nc2ccccc21,L6,,,160
COc1ccccc1C(=O)c1cc2c(-c3ccccc3)c(OC)ccc2o1,L1210,,48 h,> 50
O=C1Nc2ccc(C(F)(F)F)cc2C(=O)CCc2ccccc21,L6,,,9
C=CC(=O)Nc1cc(Nc2nc(N3CCOCC3)c3sccc3n2)c(OC)cc1N(C)CCN(C)C,NCI-H460,MTT,,> 50
CC(C)[C@H](N)c1nc2cc(-c3ccnnc3)sc2c(=O)[nH]1,COLO 205,MTT,,5.97
O=C1Nc2ccc(F)cc2C(=O)CCc2ccccc21,L6,,,110
CC(C)n1c(/C=C/C(O)CC(O)CC(=O)O)c(-c2ccc(F)cc2)c2ccccc21 (centres unmarked),L1210,MTS,96 h,2.3
C#C[C@]1(CO)O[C@@H](n2cnc3c(N)nc(F)nc32)C[C@@H]1O,MDCK-II,MTT,48 h,377
CCC(=O)Nc1cc(Nc2nc(Nc3cnn(C)c3)c3sccc3n2)c(OC)cc1N(C)CCN(C)C,NCI-H460,MTT,,> 50
CC(C)[C@H](N)c1nc2cc(-c3cn[nH]n3)sc2c(=O)[nH]1,COLO 205,MTT,,3.79
CCN(CC)CCCC(C)Nc1ccnc2cc(Cl)ccc12 (centres unmarked),GISTT1,resazurin,72 h,> 1
CC[C@@H](C)[C@H](N)C(=O)N1Cc2ccccc2C1,RS4-11,ATP luminescence,24 h,71.1
COc1cc(Nc2nccc(-c3cnn4nc(OC)ccc34)n2)cc(C(F)(F)F)c1,NCI-H1838,ATP luminescence,,> 3
COc1c2ccoc2c(OCC=C(C)C)c2oc(=O)ccc12,COLO 205,MTT,72 h,> 100
O=c1c(O[C@@H]2O[C@H](CO)[C@@H](O)[C@H](O)[C@H]2O)c(-c2ccc(O)c(O)c2)oc2cc(O)cc(O)c12,SCaBER,ATP luminescence,72 h,8.66
O=C1Nc2ccc(OC(F)(F)F)cc2C(=O)CCc2ccccc21,L6,,,44
C=C(C)C(=O)Nc1ccc(-c2c(-c3ccc(Oc4nccc(C)n4)c(F)c3)c3c(N)ncnc3n2C)cc1,MDA-MB-453,ATP luminescence,96 h,> 10
C[C@@H]1O[C@@H](O[C@H]2C[C@@H](O)[C@]3(CO)[C@H]4[C@H](O)C[C@]5(C)[C@@H](C6=CC(=O)OC6)CC[C@]5(O)[C@@H]4CC[C@]3(O)C2)[C@H](O)[C@H](O)[C@H]1O,GISTT1,resazurin,72 h,0.21
COc1cccc(C(=O)c2cc3c(-c4ccccc4)c(O)ccc3o2)c1,L1210,,48 h,38
Nc1nc(F)nc2c1ncn2[C@@H]1O[C@H](COP(=O)(O)O)[C@@H](O)[C@@H]1O,GISTT1,,72 h,0.53
CC(C)[C@@H](N)c1nc2cc(-c3ccncc3F)sc2c(=O)[nH]1,COLO 205,MTT,,1.19
O=C1Nc2ccccc2C(=O)CCc2cc(F)ccc21,L6,,,96
COc1ccc(/C=C\c2cc(OC)c(OC)c(OC)c2)cc1O,L1210,,48 h,0.0032
CC(=O)[C@]1(O)Cc2c(O)c3c(c(O)c2[C@@H](O[C@H]2C[C@H](N)[C@H](O)[C@H](C)O2)C1)C(=O)c1ccccc1C3=O,GISTT1,,72 h,0.09
O=C1Nc2ccccc2C(=NO)CCc2ccccc21,L6,,,> 380
COC(=O)Nc1nc2ccc(C(=O)c3ccccc3)cc2[nH]1,GISTT1,resazurin,72 h,0.81
O=c1c(O)c(-c2ccc(O)c(O)c2)oc2cc(O)cc(O)c12,SCaBER,ATP luminescence,72 h,24.2
COc1cccc2c1C(=O)c1c(O)c3c(c(O)c1C2=O)C[C@@](O)(C(=O)CO)C[C@@H]3O[C@H]1C[C@H](N)[C@H](O)[C@H](C)O1,GISTT1,resazurin,72 h,0.31
CC(C)[C@H](N)C(=O)N1CCC[C@H]1B(O)O,RS4-11,ATP luminescence,24 h,0.147
COc1cccc(C(=O)c2cc3c(-c4ccccc4)c(OC)ccc3o2)c1,L1210,,48 h,10
C#C[C@]1(O)CC[C@H]2[C@@H]3CCC4=Cc5oncc5C[C@]4(C)[C@H]3CC[C@@]21C,GISTT1,resazurin,72 h,> 1
CO/N=C1\CCc2ccccc2C(=O)Nc2ccccc21,L6,,,250
COc1ccc(C(=O)c2cc3c(-c4ccccc4)c(O)ccc3o2)cc1,L1210,,48 h,1.3
CC(C)=CCC/C(C)=C/COc1ccc2ccc(=O)oc2c1,COLO 205,MTT,72 h,63.1
